Experimental findings from ChEMBL document CHEMBL4219218, “P3-P4 ureas and reverse carbamates as potent HCV NS3 protease inhibitors: Effective transposition of the P4 hydrogen bond donor” (Bioorg Med Chem Lett, 2018) are described below.

In general, AUC refers to the area under the concentration-time curve, a measure of exposure. Read a low AUC as low exposure.

Series [1] in a line: AUC in Sprague-Dawley rat plasma at 15 mg/kg administered intraduodenally as single dose measured at 4 hrs by LC/MS/MS method. It counts as ADME, organism-based. The arrangement: dose 15 mg/kg, time < 4 hr, route intraduodenal. In short, it runs like this: (§1)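 Single intraduodenal dose of 15 mg/kg to rats, n = 2. Plasma and liver exposure measured over a 4 h period, with a 4 h endpoint.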

A short description of series [2]: Drug level in Sprague-Dawley rat liver at 15 mg/kg administered intraduodenally as single dose measured at 4 hrs by LC/MS/MS method. The class given is ADME, organism-based. The conditions noted are these: read-out: Drug uptake. The essentials:
as §1

With `C=C[C@@H]1C[C@]1(NC(=O)[C@@H]1C[C@@H](Oc2nccc3cc(OC)ccc23)CN1C(=O)[C@@H](NC(=O)OC(C)(C)C)C(C)(C)C)C(=O)NS(=O)(=O)C1CC1`, in series [1], the AUC at 4 h is 7420 ng·h/mL. In series [2], the concentration at 4 h amounted to 64700 ng/g. In the same order, the values of `C=C[C@@H]1C[C@]1(NC(=O)[C@@H]1C[C@@H](Oc2cc(-c3ccccc3)nc3cc(OC)ccc23)CN1C(=O)[C@@H](NC(=O)OC(C)(C)C)C(C)(C)C)C(=O)NS(=O)(=O)C1CC1` are 61 ng·h/mL and 7850 ng/g.

Take `C=C[C@@H]1C[C@]1(NC(=O)[C@@H]1C[C@@H](Oc2nccc3cc(OC)ccc23)CN1C(=O)[C@@H](NC(=O)NC(C)(C)C)C(C)(C)C)C(=O)NS(=O)(=O)C1CC1`: the AUC at 4 h in series [1] is 497 ng·h/mL. Moreover, the concentration at 4 h in series [2] was determined as 1110 ng/g.

As for `C=C[C@@H]1C[C@]1(NC(=O)[C@@H]1C[C@@H](Oc2cc(-c3ccccc3)nc3cc(OC)ccc23)CN1C(=O)[C@H]([C@@H](C)CC)N(C)C(=O)NC1CCCC1)C(=O)NS(=O)(=O)C1CC1`, the concentration at 4 h in series [2] stood at 1240 ng/g. Regarding `C=C[C@@H]1C[C@]1(NC(=O)[C@@H]1C[C@@H](Oc2cc(-c3ccccc3)nc3cc(OC)ccc23)CN1C(=O)[C@@H](NC(=O)NC(C)(C)C)C(C)(C)C)C(=O)NS(=O)(=O)C1CC1`, in series [1], the AUC at 4 h was determined as 17 ng·h/mL. Further, in series [2], the concentration at 4 h was 72 ng/g. In the same order, the values of `C=C[C@@H]1C[C@]1(NC(=O)[C@@H]1C[C@@H](Oc2nccc3cc(OC)ccc23)CN1C(=O)[C@@H](NC(=O)N[C@H](COC)C(C)(C)C)C(C)(C)C)C(=O)NS(=O)(=O)C1CC1` are 3280 ng·h/mL and 838 ng/g. `C=C[C@@H]1C[C@]1(NC(=O)[C@@H]1C[C@@H](Oc2nccc3cc(OC)ccc23)CN1C(=O)[C@@H](NC(=O)N[C@H](C(=O)N1CCN(c2ncccn2)CC1)C(C)(C)C)C(C)(C)C)C(=O)NS(=O)(=O)C1CC1` returned an AUC at 4 h in series [1] of 1630 ng·h/mL. Moreover, the concentration at 4 h in series [2] came out at 87 ng/g. `C=C[C@@H]1C[C@]1(NC(=O)[C@@H]1C[C@@H](Oc2cc(-c3ccccc3)nc3cc(OC)ccc23)CN1C(=O)[C@@H](OC(=O)NC1CCCC1)C(C)(C)C)C(=O)NS(=O)(=O)C1CC1` showed an area under the curve (AUC) at 4 h in series [1] of 95 ng·h/mL. Moreover, the concentration at 4 h in series [2] stood at 3430 ng/g. In the same order, the values of `C=C[C@@H]1C[C@]1(NC(=O)[C@@H]1C[C@@H](Oc2cc(-c3ccccc3)nc3cc(OC)ccc23)CN1C(=O)[C@H]([C@@H](C)CC)N(C)C(=O)NC(C)(C)C)C(=O)NS(=O)(=O)C1CC1` are 16 ng·h/mL and 1780 ng/g. For the molecule `C=C[C@@H]1C[C@]1(NC(=O)[C@@H]1C[C@@H](Oc2nccc3cc(OC)ccc23)CN1C(=O)[C@@H](NC(=O)N[C@H](C(=O)O)C(C)(C)C)C(C)(C)C)C(=O)NS(=O)(=O)C1CC1`, the area under the curve (AUC) at 4 h in series [1] was 91 ng·h/mL. As to `C=C[C@@H]1C[C@]1(NC(=O)[C@@H]1C[C@@H](Oc2nccc3cc(OC)ccc23)CN1C(=O)[C@@H](NC(=O)N[C@H](C(=O)OC(C)(C)C)C(C)(C)C)C(C)(C)C)C(=O)NS(=O)(=O)C1CC1`, the exposure (AUC) at 4 h in series [1] was 632 ng·h/mL. For the same molecule, the concentration at 4 h in series [2] was 4850 ng/g. With `C=C[C@@H]1C[C@]1(NC(=O)[C@@H]1C[C@@H](Oc2cc(-c3ccccc3)nc3cc(OC)ccc23)CN1C(=O)[C@@H](OC(=O)NC(C)C)C(C)(C)C)C(=O)NS(=O)(=O)C1CC1`, in series [2], the concentration at 4 h is 430 ng/g. As for `C=C[C@@H]1C[C@]1(NC(=O)[C@@H]1C[C@@H](Oc2cc(-c3ccccc3)nc3cc(OC)ccc23)CN1C(=O)[C@@H](OC(=O)NC(C)(C)C)C(C)(C)C)C(=O)NS(=O)(=O)C1CC1`, in series [1], the exposure (AUC) at 4 h is 82 ng·h/mL. Besides, the concentration at 4 h in series [2] worked out at 3770 ng/g. In series [1], `C=C[C@@H]1C[C@]1(NC(=O)[C@@H]1C[C@@H](Oc2cc(-c3ccccc3)nc3cc(OC)ccc23)CN1C(=O)[C@@H](NC(=O)N(C)C(C)(C)C)C(C)(C)C)C(=O)NS(=O)(=O)C1CC1` had an AUC at 4 h of 32 ng·h/mL. Besides, the concentration at 4 h in series [2] was 2600 ng/g.
